Assay outcomes from PubChem BioAssay.
This is a sample that favours compounds with a hit; in the whole collection about 2.8% have one here.
Yeast life ext: extends the lifespan of yeast; hit rate 0.68% among 130,000; AID 775; inhibition of the nicotinamide effect, % at 10 µM; S. cerevisiae growth with nicotinamide, OD615; deaD strain in restrictive glucose medium;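 active = inhibition above a set limit, placed 3 SD over the median of all compounds, cut at about 26% in these data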
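Assay system: DeaD-strain S. cerevisiae. Medium: CSMM-D glucose medium, restrictive. Reagent: nicotinamide, 1.5 mM, co-present with compound. Compound: 10 µM single point, 0.25% DMSO. Schedule: culture preincubation 4 h, compound exposure 48 h, both 30 °C. Detection: absorbance at 615 nm.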
TNAP inh no acc: TNAP (human) inhibition, acceptor-free conditions | P05186 | purified TNAP, CDP-star luminescence, 30 min | inhibition, % at 20 µM | hit rate 0.26% among 200,000 | AID 1012;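 active = tissue-nonspecific alkaline phosphatase inhibition above about 50% at 20 µM in the single-dose screen, limit read from the data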
Target sequence (P05186 whole entry, looked up): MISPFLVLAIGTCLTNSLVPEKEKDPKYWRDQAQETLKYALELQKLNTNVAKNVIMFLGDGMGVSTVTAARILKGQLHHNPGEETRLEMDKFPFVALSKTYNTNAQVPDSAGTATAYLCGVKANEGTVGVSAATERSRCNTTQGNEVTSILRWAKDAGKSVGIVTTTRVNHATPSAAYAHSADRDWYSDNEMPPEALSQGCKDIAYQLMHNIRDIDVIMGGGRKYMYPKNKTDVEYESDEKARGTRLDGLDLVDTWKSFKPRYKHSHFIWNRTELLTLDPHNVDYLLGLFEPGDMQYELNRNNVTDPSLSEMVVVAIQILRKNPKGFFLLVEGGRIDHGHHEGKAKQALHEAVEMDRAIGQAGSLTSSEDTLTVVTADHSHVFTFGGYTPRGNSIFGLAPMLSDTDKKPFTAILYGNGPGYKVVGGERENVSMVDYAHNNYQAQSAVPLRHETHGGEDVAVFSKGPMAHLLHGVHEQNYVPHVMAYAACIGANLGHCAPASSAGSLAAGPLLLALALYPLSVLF
TNAP inh hi DEA: blocks human TNAP under high phosphate acceptor concentration | P05186 | purified TNAP, CDP-star luminescence, 1 M DEA | inhibition, % at 20 µM | hit rate 0.03% among 200,000 | AID 1135;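 active = over 50% inhibition of tissue-nonspecific alkaline phosphatase at 20 µM in the single-dose screen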
Yeast growth inh: chemicals that inhibit yeast BB579 growth in restrictive medium (lifespan-shortening candidates) | S. cerevisiae BB579 growth, OD615, 48 h | hit rate 0.51% among 140,000 | AID 804 | inhibition, % at 10 µM;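 active = inhibition above a set limit, 3 SD over the mean compound inhibition, cut at about 44% in these data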
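Test system: Saccharomyces cerevisiae DeaD strain BB579, replicative lifespan model yeast | Buffer or medium: Restrictive CSMM-D medium | Doses: One dose, 10 µM compound with 0.25% DMSO | Incubation: 48 h exposure, 30 °C | Detection: Culture absorbance at 615 nm | Control set: Amphotericin B at 10 µg/mL as positive control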
TNAP act hiacc: TNAP (human) activation, high acceptor. activation factor at 20 µM. purified TNAP, CDP-star luminescence, 1 M DEA, 30 min; hits give high values; 0 = EDTA background, 1 = DMSO-only activity. 200,000 tested, under 10 active;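 active = activation factor at least 2 at 20 µM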
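Assay system: human TNAP; Input: enzyme diluted 1/800 final; Reagent: CDP-star luminogenic substrate at 100 µM final; Timing: 30 min, room temperature; Signal: luminescence; Evaluation: TNAP activation factor scaled between EDTA and DMSO control wells.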
RAM network inh: inhibitors of the yeast RAM network | S. cerevisiae dse1pr::URA3 reporter, 5-FOA growth OD615, 2 d; analog-sensitive cbk1-as2 kinase mutant strain | inhibition, % at 50 µM | hit rate 1.8% among 190,000 | AID 868;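 active = inhibition above a set limit, 3 SD over mean compound inhibition, cut at about 8.4% in these data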;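 also: inhibition rescues growth on 5-FOA so higher OD means more RAM inhibition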
Numbers stand for hits; – = inactive; · = no result shown.

SMILES	Yeast life ext	TNAP inh no acc	TNAP inh hi DEA	Yeast growth inh	TNAP act hiacc	RAM network inh
CCN1CCc2c(sc(NC(=O)Nc3ccc(Cl)c(Cl)c3)c2C(N)=O)C1	–	–	–	–	–	–
CC(=O)Nc1ccc(/C=C2/Sc3ccccc3C2=O)cc1	·	–	–	·	–	–
Cc1cccc(-n2c(SCC(=O)N3CC(=O)Nc4ccccc43)nc3ccccc3c2=O)c1	·	–	–	·	–	–
Cc1ccc(C(=O)ON=C2CCN(c3ccc([N+](=O)[O-])cc3)CC2)cc1	–	–	–	–	–	–
CCc1ccc(OCC(=O)NC(NC(=S)Nc2ccc(Cl)cc2)C(Cl)(Cl)Cl)cc1 (stereo unspecified)	–	–	–	–	–	9.5
Cc1ccc(S(=O)(=O)N(C(=O)c2ccncc2)c2ccc(OC(=O)c3ccncc3)c3ccccc23)c(C)c1	37	–	–	–	–	–
CN(C)c1ccc(/C=N/NC(=O)c2cccc(C(=O)N/N=C/c3ccc(N(C)C)cc3)n2)cc1	·	–	–	·	–	9.9
COC(=O)c1ccc(COc2ccccc2/C=N/NS(=O)(=O)c2ccc(C)cc2)cc1	–	–	–	–	–	–
c1ccc(CSc2ccc(-c3ccccn3)nn2)nc1	·	54	–	·	–	–
CCCCC(=O)NC(NC(=S)N1CCCCCC1)C(Cl)(Cl)Cl (stereo unspecified)	–	–	–	–	–	–
COc1cc(/C=N/OCC(=O)NC2CCCCC2C)ccc1OCc1ccc(Cl)cc1 (stereo unspecified)	–	–	–	–	–	10.6
O=C(NCc1ccc(Cl)cc1)c1ccccc1CCc1ccccc1	41	–	–	–	–	–
c1ccc(-c2nnc(SCc3nnc(-c4cccs4)o3)o2)cc1	–	–	–	–	–	–
Cc1ccc(OCc2nc3c4c(ncn3n2)-c2ccccc2CC42CCCC2)cc1	–	–	–	–	–	10
Cc1cccc(-n2c(CCCN3C(=O)c4ccccc4C3=O)nc3ccccc3c2=O)n1	–	–	–	–	–	–
O=C(Nc1ccc(Cl)cc1)Nc1cc(S(=O)(=O)N2CCOCC2)ccc1N1CCCC1	–	–	–	–	–	9.3
O=C(CN1CCC(n2nnc3cc(F)ccc32)CC1)N1CCCc2ccccc21	–	–	–	–	–	–
CCc1ccc(C(=O)/C=C/c2ccc([N+](=O)[O-])o2)cc1	45.5	–	–	–	–	–
COc1ccc(C)cc1S(=O)(=O)N(CC(=O)N1CCOCC1)Cc1ccccc1	–	–	–	–	–	–
Cc1cc(C(=O)COc2ccccc2C(N)=O)c(C)n1C	·	–	–	·	–	–
O=c1[nH]c2c(s1)C(c1ccco1)C1C3CCC(C3)C1S2 (stereo unspecified)	–	–	–	–	–	–
Cc1cc(NS(=O)(=O)c2ccc(N)cc2)no1	–	–	–	–	–	–
Cc1ccnc(SCc2cc(=O)c(OC(=O)c3ccco3)co2)n1	42	–	–	–	–	–
COc1ccc(NC(=O)c2nc(C)n(-c3ccc([N+](=O)[O-])cc3)n2)cc1	·	–	–	·	–	–
Cc1cc(Cl)ccc1N=C1N=C(N)c2ccccc21	–	–	–	–	–	8.9
SMILES	Yeast life ext	TNAP inh no acc	TNAP inh hi DEA	Yeast growth inh	TNAP act hiacc	RAM network inh
COc1ccc(C(CNC(=O)c2cccc(Br)c2)N2CCCC2)cc1 (stereo unspecified)	122.7	–	–	–	–	–
COc1ccc(C2C=C(c3ccc(Br)s3)Nc3ncnn32)cc1OC (stereo unspecified)	–	–	–	–	–	8.4
CC(C)(C)c1nnc(N/N=C/c2cc(Br)ccc2O)n(N)c1=O	–	–	–	53.0	–	–
Cc1cccc(NC(=O)COC(=O)c2ccc3c(=O)n4c(nc3c2)CCC4)c1	–	–	–	–	–	–
CN=c1scc(-c2cccs2)n1/N=C/c1ccc(O)c(O)c1O	–	–	–	–	–	–
COC(=O)c1c(NC(=O)CN2CCCc3ccccc32)sc(C)c1C	–	–	–	–	–	–
N=c1c2c(-c3ccccc3)c(-c3ccccc3)n(Cc3ccco3)c2ncn1CCCn1ccnc1	43.3	–	–	–	–	–
Cc1cc(C)cc(-c2nc(-c3ccncc3)no2)c1	–	–	–	–	–	–
O=C(Nn1c(-c2ccc(F)cc2)nc2ccccc2c1=O)C1CCCCC1	–	–	–	–	–	–
COc1ccccc1NC(=O)COC(=O)c1ccccc1OCC(=O)Nc1ccc(SC(F)F)cc1	–	–	–	–	–	–
O=C(Nc1scc(-c2ccccc2)c1C(=O)O)c1ccco1	42	–	–	–	–	–
O=C(COC(=O)CNC(=O)c1ccc(-c2ccccc2)cc1)NCc1ccco1	·	–	–	·	–	–
NS(=O)(=O)c1ccc(CNC(=O)/C=C/c2ccccc2[N+](=O)[O-])cc1	·	62	–	·	–	–
COc1ccc(/C=C/C(=O)c2ccc(O)cc2)cc1	·	–	–	·	–	–
COc1ccc(NC(=O)CC(c2ccc(F)cc2)c2ccc(OC(C)C)cc2)cc1 (stereo unspecified)	–	–	–	–	–	9.3
O=C(NCc1ccc2c(c1)OCO2)c1ccc(CSCc2cccc(Cl)c2)o1	–	–	–	–	–	8.8
CC(=O)Nc1ccc(N2C(=O)c3ccc(C(=O)Nc4nnc(SCc5ccc(F)cc5)s4)cc3C2=O)cc1	·	–	–	·	–	–
O=C1C2C3C=CC(C3)C2C(=O)N1c1cccc(N2C(=O)C3C4C=CC(C4)C3C2=O)n1 (stereo unspecified)	–	–	–	–	–	–
CCOc1ccc(/C=C/C(=O)c2ccc(-c3ccccc3)cc2)cc1	–	–	–	–	–	8.9
CCC(C(=O)OCC(=O)Nc1ccc(Cl)c(S(=O)(=O)N(C)C)c1)c1ccccc1 (stereo unspecified)	–	–	–	–	–	10
Cn1c(=O)cc(OCCCC(=O)NCc2ccccn2)c2ccccc21	–	–	–	–	–	–
CCOC(=O)c1ccc(COC(=O)CNS(=O)(=O)c2ccccc2)cc1	·	–	–	·	–	–
N=c1c2c(-c3ccccc3)c(-c3ccccc3)n(Cc3ccco3)c2ncn1Cc1ccccc1	–	–	–	–	–	–
CCOC(=O)C1C(=O)CC(C)(O)C(C(=O)OCC)C1c1ccccc1OC (stereo unspecified)	–	–	–	–	–	–
O=C1OCC(CO)(CO)N=C1NNc1ccc(Cl)c(Cl)c1	–	–	–	98	–	–
C[C@](N)(Cc1ccc(O)c(O)c1)C(=O)O	–	54.1	–	–	–	–
CSc1nc(/C=C2\C=Nc3ccccc32)c(O)n1C	–	–	–	–	–	–
Oc1c(Cl)cc(Cl)cc1C=Nc1ccccc1N1CCCC1	28	–	–	–	–	–
CCOc1ccc(-n2c(SCC(=O)c3c(N)n(C)c(=O)n(C)c3=O)nnc2-c2cccnc2)cc1	–	–	–	–	–	9.1
